The target of series [1] is Hypoxia inducible factors; HIF-1-alpha, HIF-2-alpha (Homo sapiens, UniProt Q16665+Q99814). Put plainly: Inhibition of HIF1 signaling in human U251 cells expressing VEGF by VEGF promoter-driven PLAP reporter gene assay. It counts as cell-based. The settings on record: u-251. The procedure, abridged:
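U251/VEGF-PLAP reporter cells seeded at 4.0 × 10⁴ cells/well and incubated overnight before compounds were added. Compounds were dissolved in DMSO and diluted in culture medium, final DMSO ≤0.2% (v/v). Cells grown in DMEM with 10% FBS at 37 °C, 5% CO₂, under 21% O₂ (normoxia) or 2% O₂ (hypoxia).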

Series [2] concerns U-251. Put plainly: Suppression of HIF1alpha mRNA expression in human U251 cells. It counts as functional, cell-based.
Series [3] has as its system U-251. Put plainly: Suppression of deferoxamine-induced HIF1alpha protein expression in human U251 cells at 0.0001 to 1 uM incubated for 6 hrs by ELISA method. In kind it is functional, cell-based. The procedure, abridged:
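Untransfected U251 cells at 4 × 10⁴ cells/well were treated for 6 h with a range of compound concentrations. Conditions were 21% O₂, 2% O₂, or 21% O₂ plus 100 µM deferoxamine. Cells were lysed, lysate diluted fivefold in PBS/1% BSA, and HIF-1α measured by total HIF-1α ELISA. Mean of two wells.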

Series [4] relates to Mus musculus. As to the kind of experiment: Suppression of HIF1alpha protein expression in BALB/cA mouse xenografted with human U251 cells at 50 to 100 mg/kg, po after 24 hrs by ELISA. The settings on record: U-251. In kind it is functional, organism-based. In short, it runs like this:
(§1)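 Female BALB/cA nu/nu mice bearing subcutaneous untransfected U251 tumors (~300 mm³) got a single oral dose at 10 mL/kg in DMSO/Tween-80 (35:65) diluted 5-fold with saline. Tumors harvested 24 h later, frozen in liquid nitrogen and fragmented, then lysed in Tris pH 7.5/NaCl/Triton X-100 buffer and centrifuged. HIF-1α measured by ELISA, normalized to BCA total protein, expressed as % of vehicle control. Mean of three animals.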
A general note: In xenograft studies the graft and the host belong to different species.

Series [5] relates to Mus musculus. Put plainly: Suppression of HIF1alpha mRNA expression in BALB/cA mouse xenografted with human U251 cells at 50 to 100 mg/kg, po after 24 hrs. It counts as functional, organism-based. The settings on record: U-251.
Series [6] concerns U-251. As to the kind of experiment: Suppression of hypoxia-induced HIF1alpha protein expression in human U251 cells at 0.0001 to 1 uM incubated for 6 hrs in presence of 25 uM proteasome inhibitor MG132 by ELISA method. In kind it is functional, cell-based. The procedure, abridged:
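Untransfected U251 cells (4 × 10⁴/well) were incubated with graded compound concentrations for 6 h under 21% O₂, 2% O₂, or 2% O₂ with 25 µM MG132. Lysates were diluted fivefold in PBS/1% BSA and HIF-1α measured by ELISA. Mean of two wells.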

The subject of series [7] is U-251. Put plainly: Suppression of hypoxia-induced HIF1alpha protein expression in human U251 cells at 0.0001 to 1 uM incubated for 6 hrs by ELISA method. In kind it is functional, cell-based. The procedure, abridged:
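Untransfected U251 cells at 4 × 10⁴ cells/well were exposed to compound for 6 h under hypoxia (2% O₂), with normoxia (21% O₂) as comparison. Cells were lysed in Tris/NaCl/Triton buffer, lysate diluted fivefold in PBS with 1% BSA, and HIF-1α quantified by ELISA. Mean of two wells.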
On the technique in general: ELISA stands for enzyme-linked immunosorbent assay.

The test system of series [8] is Mus musculus. As to the kind of experiment: Suppression of HIF1alpha protein expression in BALB/cA mouse xenografted with human U251 cells at 12.5 mg/kg, po after 3 hrs by ELISA. The settings on record: U-251. On the set-up: dose 12.5 mg/kg. In kind it is functional, organism-based. The procedure, abridged: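 Single oral dose given to female nude BALB/cA mice with subcutaneous U251 xenografts. Tumors collected at 3, 12, 16 and 24 h after dosing. HIF-1α in total tumor extracts measured by ELISA and normalized to total protein. Mean ± SD reported.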

Series [9] deals with Mus musculus. Put plainly: Toxicity in BALB/cA mouse xenografted with human U251 cells assessed as reduction in body weight at 12.5 to 100 mg/kg, po dosed daily for 11 days. It counts as organism-based, U-251. More on the design: dose 12.5-100 mg/kg, route oral. The note with it: in vivo, 264 h. In short, it runs like this:
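Female BALB/cA nu/nu mice carried subcutaneous untransfected U251 tumors of about 300 mm³, 5 per group. Given oral doses at 10 mL/kg once daily for 11 days in DMSO/Tween-80 (35:65) diluted 5-fold in saline. Body weight was followed alongside tumor volume.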

For series [10], the system named is U-251. Put plainly: Antitumor activity against human U251 cells xenografted in BALB/cA mouse assessed as delay in tumor growth at 12.5 to 100 mg/kg, po dosed daily for 11 days. It counts as functional, organism-based. The procedure, abridged: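 Untransfected U251 cells injected subcutaneously into flank or hind leg of female BALB/cA nu/nu mice and grown to about 300 mm³. Mice stratified into groups of 5 with similar mean tumor volume. Dosed orally at 10 mL/kg once daily for 11 days. Vehicle was DMSO/Tween-80 (35:65) diluted 5-fold with saline just before dosing. Tumor volume (length × diameter²/2) measured twice weekly and expressed relative to pretreatment size.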

Series [11] relates to Mus musculus. Put plainly: Toxicity in BALB/cA mouse xenografted with human U251 cells assessed as mouse survival at 50 mg/kg/day, po. In kind it is organism-based, U-251. More on the design: route oral. The note with it: in vivo. In short, it runs like this: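 Survival model: untransfected U251 cells implanted intracranially in athymic mice. Oral dosing once daily for about 50 days. Dose formulated in DMSO/Tween-80 (35:65) and diluted 5-fold with saline immediately before administration.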

The subject of series [12] is Mus musculus. Put plainly: Suppression of HIF1alpha protein expression in BALB/cA mouse xenografted with human U251 cells at 6.25 to 12.5 mg/kg, po after 24 hrs by ELISA. The note with it: U-251. In kind it is functional, organism-based. The procedure, abridged: as §1
The test system of series [13] is Mus musculus. As to the kind of experiment: Toxicity in BALB/cA mouse xenografted with human U251 cells assessed as reduction in body weight at 12.5 mg/kg, po after 24 hrs. It counts as organism-based, U-251. The settings on record: in vivo. On the set-up: dose 12.5 mg/kg, route oral; scale not given: the % may be the effect or the level left. In short, it runs like this:
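Nude female BALB/cA mice bearing subcutaneous U251 tumors received one oral dose (10 mL/kg; DMSO/Tween-80 35:65 diluted 5-fold with saline). Body weight was compared with vehicle controls 24 h after dosing.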

Each structure is given as a SMILES string. The source made the active and inactive calls. No cut-off for these calls is given here. Bounds are passed on as bounds.

Broadly, the IC50 is the concentration that gives 50% inhibition. The compound `O=C(Nc1ccc(C(F)(F)F)cc1)c1ccc(CN2CCN(Cc3ccccc3)CC2)cc1` came in with an IC50 in series [1] of 0.013 µM. On the same count and under the same terms, then `COc1ccc(NC(=O)c2ccc(CN3CCOCC3)cc2)cc1`, with 13.9 µM; and `CN(C(=O)c1ccc(CN2CCOCC2)cc1)c1ccc(I)cc1.Cl`, with 2.2 µM. The same measure, in the same setting: then `CN(CCN(C)Cc1cccnc1)Cc1ccc(C(=O)Nc2ccc(C(F)(F)F)cc2)cc1`, with 0.12 µM; and `O=C(Nc1ccc(C(F)(F)F)cc1)c1ccccc1CN1CCOCC1`, with greater than 10 µM. Take `O=C(Nc1ccc(C#CC2CCCCC2)cc1)c1ccc(CN2CCN(Cc3cccnc3)CC2)cc1`: the IC50 in series [1] was found to be 0.0031 µM. Still for that read-out and setting: then `COCc1ccc(CN2CCN(Cc3ccc(C(=O)Nc4ccc(C#CC56CC7CC(CC(C7)C5)C6)cc4)cc3)[C@@H](C)C2)cn1`, with 0.0011 µM; and `C[C@@H]1CN(Cc2cccnc2)CCN1Cc1ccc(C(=O)Nc2ccc(C(F)(F)F)cc2)cc1`, with 0.013 µM; and `O=C(Nc1ccc(C(F)(F)F)cc1)c1ccc(CN2CCOCC2)cn1`, with 0.23 µM. For `C[C@H]1CN(Cc2cccnc2)CCN1Cc1ccc(C(=O)Nc2ccc(C#CC34CC5CC(CC(C5)C3)C4)cc2)cc1`, the half-maximal inhibitory concentration (IC50) in series [1] is 0.0026 µM. In the case of `O=C(Nc1ccc(C#CC23CC4CC(CC(C4)C2)C3)cc1)c1ccc(CN2CCN(Cc3cccnc3)CC2)cc1`, in [1], the IC50 is 0.00097 µM.

In turn, `O=C(Nc1ccc(C#CC2(O)CCCCC2)cc1)c1ccc(CN2CCN(Cc3cccnc3)CC2)cc1` had an IC50 in series [1] greater than 0.2 µM.

In [1], `Nc1ncccc1C(=O)N1CCN(Cc2ccc(C(=O)Nc3ccc(C#CC45CC6CC(CC(C6)C4)C5)cc3)cc2)CC1` came in with an IC50 of 0.0058 µM. Turning to `O=C(Nc1ccc(C(F)(F)F)cc1)c1ccc(CC2CCN(Cc3ccncc3)CC2)cc1`, the half-maximal inhibitory concentration (IC50) in [1] was found to be 0.11 µM. With `O=C(Nc1ccc(C#Cc2ccccc2)cc1)c1ccc(CN2CCN(Cc3cccnc3)CC2)cc1`, the inhibition result in the series on U-251 [2], with U-251 [3], with Mus musculus [5] and in the series with U-251 [6] was “inactive” each time. Further, the inhibition result in the series on Mus musculus [4] and in the series with U-251 [7] was “Active” throughout. Moreover, the IC50 in [1] was 0.0079 µM. For `O=C(Nc1ccc(C(F)(F)F)cc1)c1ccc(CN2CCN(Cc3ccncc3)CC2)cc1`, the IC50 in [1] was 0.0079 µM. On the same count and under the same terms, then `O=C(Nc1ccc(C(F)(F)F)cc1)c1ccc(CN2CCN(Cc3cccnc3)CC2)cc1`, with 0.014 µM; and `Ic1ccc(NCc2ccc(CN3CCOCC3)cc2)cc1`, with 2.5 µM; and `O=C(Nc1ccc(C#Cc2cccnc2)cc1)c1ccc(CN2CCN(Cc3cccnc3)CC2)cc1`, with 0.034 µM. In the case of `Nc1ncccc1C(=O)N1CCN(Cc2ccc(C(=O)Nc3ccc(C#Cc4ccccc4)cc3)cc2)CC1`, the inhibition result in the series with Mus musculus [8] and in the series on Mus musculus [4] was “Active” in each case. For the same compound, the Activity result in the series on Mus musculus [9] is “Non-toxic”. For the same compound, in the series on U-251 [10], the TGI entry was “Active”. Moreover, the inhibition entry in the series with Mus musculus [5] was “inactive”. The same compound yielded an IC50 in series [1] of 0.021 µM. The Survival with Mus musculus [11] came to 50 days.

On to `O=C(Nc1ccc(I)cc1)c1ccc(CN2CCOCC2)cc1`, for which, in series [1], the IC50 worked out at 0.56 µM. The same measure, in the same setting: in the case of `O=C(Nc1ccc(C(F)(F)F)cc1)c1ccc(CN2CCOCC2)cc1` it was 0.28 µM. Turning to `COCCOCc1ccc(CN2CCN(Cc3ccc(C(=O)Nc4ccc(C#CC56CC7CC(CC(C7)C5)C6)cc4)cc3)[C@@H](C)C2)cn1`, in the series with Mus musculus [12], the inhibition result is “Active”. The IC50 in series [1] stood at 0.00047 µM. Besides, the Activity in the series on Mus musculus [13] turned out to be 92%.

For `O=C(Nc1ccc(C(F)(F)F)cn1)c1ccc(CN2CCOCC2)cc1`, the IC50 in [1] was 4 µM.

Consider `C[C@H]1CN(Cc2cccnc2)CCN1Cc1ccc(C(=O)Nc2ccc(C(F)(F)F)cc2)cc1`, for which the half-maximal inhibitory concentration (IC50) in series [1] amounted to 0.0033 µM.

`FC(F)(F)c1ccc(/C=C/c2ccc(CN3CCOCC3)cc2)cc1`: the IC50 in series [1] came to 0.88 µM.

Compound `O=C(Nc1ccc(C(F)(F)F)cc1)c1cccc(CN2CCOCC2)c1` yielded a half-maximal inhibitory concentration (IC50) in series [1] greater than 10 µM. Still for that read-out and setting: in the case of `O=C(Nc1cccc(I)c1)c1ccc(CN2CCOCC2)cc1` it was 2.2 µM; in that of `O=C(Nc1ccc(C(F)(F)F)cc1)c1ccc(CN2CCOCC2)nc1`, 4.5 µM; in that of `C[C@H]1CN(Cc2ccc(C(=O)Nc3ccc(C(F)(F)F)cc3)cc2)CCN1Cc1cccnc1`, 0.035 µM. Still for that read-out and setting: in the case of `O=C(Nc1ccc(C(F)(F)F)cc1)c1ccc(CN2CCOCC2)s1` it was 1.6 µM. Regarding `O=C(Nc1ccccc1)c1ccc(CN2CCOCC2)cc1`, the IC50 in series [1] was found to be 5.4 µM. In [1], `O=C(Nc1ccc(CN2CCOCC2)cc1)c1ccc(I)cc1` displayed an IC50 of 2.5 µM. The same measure, in the same setting: in the case of `C[C@@H]1CN(Cc2ccc(C(=O)Nc3ccc(C(F)(F)F)cc3)cc2)CCN1Cc1cccnc1` it was 0.03 µM; in that of `O=C(Nc1ccccc1I)c1ccc(CN2CCOCC2)cc1`, greater than 20 µM.
